# Test results published in ChEMBL document CHEMBL5120972, “Small-Molecule Inhibitors of the MLL1 CXXC Domain, an Epigenetic Reader of DNA Methylation” (ACS Med Chem Lett, 2022).
# Assays:
# [1] = biological target: Histone-lysine N-methyltransferase 2A (Homo sapiens, UniProt Q03164); assay: Inhibition of GST-tagged human MLL1 (1147 to 1203 residues) expressed in Escherichia coli BL21 cells incubated for 30 mins by fluorescence polarization assay
# Outline: (§1)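 Competition fluorescence polarization assay. CXXC domain protein is held at 2× its own KD. All domains are expressed and purified by the same method. Standard deviations come from three separate measurements.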
# [2] = Inhibition of GST-tagged human MLL1 Cys1188Ala mutant (1147 to 1203 residues) expressed in Escherichia coli BL21 cells incubated for 30 mins by fluorescence polarization assay
# [3] = biological target: Methylcytosine dioxygenase TET1 (Homo sapiens, UniProt Q8NFU7); assay: Inhibition of GST-tagged human TET1 (583 to 633 residues) expressed in Escherichia coli BL21 cells incubated for 30 mins by fluorescence polarization assay; outline: as §1
# [4] = biological target: Methylcytosine dioxygenase TET3 (Homo sapiens, UniProt O43151); assay: Inhibition of GST-tagged human TET3 ([…] residues) expressed in Escherichia coli BL21 cell incubated for 30 mins by fluorescence polarization assay; outline: as §1
# [5] = biological target: T1, Lysine-specific demethylase 2B (Homo sapiens, UniProt Q8NHM5); assay: Inhibition of GST-tagged human KDM2B (604 to 660 residues) expressed in Escherichia coli BL21 cells incubated for 30 mins by fluorescence polarization assay; outline: as §1
# T1 sequence (Q8NHM5 whole entry): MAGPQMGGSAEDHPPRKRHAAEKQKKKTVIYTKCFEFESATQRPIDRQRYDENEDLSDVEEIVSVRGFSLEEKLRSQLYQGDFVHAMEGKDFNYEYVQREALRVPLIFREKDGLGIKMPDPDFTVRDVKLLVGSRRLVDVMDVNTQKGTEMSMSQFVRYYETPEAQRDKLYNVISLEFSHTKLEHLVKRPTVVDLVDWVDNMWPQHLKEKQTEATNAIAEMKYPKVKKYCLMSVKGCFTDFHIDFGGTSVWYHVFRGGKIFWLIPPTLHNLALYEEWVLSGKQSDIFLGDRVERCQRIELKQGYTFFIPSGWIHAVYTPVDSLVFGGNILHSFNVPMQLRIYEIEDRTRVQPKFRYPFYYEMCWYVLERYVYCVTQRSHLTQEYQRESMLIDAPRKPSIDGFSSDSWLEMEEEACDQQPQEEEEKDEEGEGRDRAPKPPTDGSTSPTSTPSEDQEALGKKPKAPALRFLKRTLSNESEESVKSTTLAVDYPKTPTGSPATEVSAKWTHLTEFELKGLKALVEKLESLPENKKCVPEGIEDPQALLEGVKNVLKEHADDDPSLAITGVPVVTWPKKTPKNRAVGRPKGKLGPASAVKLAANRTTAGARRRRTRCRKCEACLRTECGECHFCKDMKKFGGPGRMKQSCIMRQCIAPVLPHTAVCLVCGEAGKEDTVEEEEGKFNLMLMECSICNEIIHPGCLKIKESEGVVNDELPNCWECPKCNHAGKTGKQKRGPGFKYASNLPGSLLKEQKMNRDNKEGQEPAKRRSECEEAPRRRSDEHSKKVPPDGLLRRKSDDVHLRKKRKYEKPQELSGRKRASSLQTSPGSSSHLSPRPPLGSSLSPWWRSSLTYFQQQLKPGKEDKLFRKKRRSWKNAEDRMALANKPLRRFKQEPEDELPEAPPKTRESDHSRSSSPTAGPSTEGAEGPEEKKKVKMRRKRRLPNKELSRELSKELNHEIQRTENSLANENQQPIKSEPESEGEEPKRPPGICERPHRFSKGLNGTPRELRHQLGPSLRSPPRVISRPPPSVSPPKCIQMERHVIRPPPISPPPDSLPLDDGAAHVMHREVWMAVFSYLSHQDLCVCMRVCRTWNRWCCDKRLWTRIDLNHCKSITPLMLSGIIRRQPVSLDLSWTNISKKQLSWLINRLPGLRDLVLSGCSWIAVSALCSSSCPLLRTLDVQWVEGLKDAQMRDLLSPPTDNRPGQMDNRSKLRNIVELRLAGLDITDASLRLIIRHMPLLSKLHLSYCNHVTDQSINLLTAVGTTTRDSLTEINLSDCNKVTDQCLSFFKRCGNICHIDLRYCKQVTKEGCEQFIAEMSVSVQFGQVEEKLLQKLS
# [6] = biological target: T2, F-box/LRR-repeat protein 19 (Homo sapiens, UniProt Q6PCT2); assay: Inhibition of GST-tagged human FBXL19 (31 to 86 residues) expressed in Escherichia coli BL21 cells incubated for 30 mins by fluorescence polarization assay; outline: as §1
# T2 sequence (Q6PCT2 whole entry): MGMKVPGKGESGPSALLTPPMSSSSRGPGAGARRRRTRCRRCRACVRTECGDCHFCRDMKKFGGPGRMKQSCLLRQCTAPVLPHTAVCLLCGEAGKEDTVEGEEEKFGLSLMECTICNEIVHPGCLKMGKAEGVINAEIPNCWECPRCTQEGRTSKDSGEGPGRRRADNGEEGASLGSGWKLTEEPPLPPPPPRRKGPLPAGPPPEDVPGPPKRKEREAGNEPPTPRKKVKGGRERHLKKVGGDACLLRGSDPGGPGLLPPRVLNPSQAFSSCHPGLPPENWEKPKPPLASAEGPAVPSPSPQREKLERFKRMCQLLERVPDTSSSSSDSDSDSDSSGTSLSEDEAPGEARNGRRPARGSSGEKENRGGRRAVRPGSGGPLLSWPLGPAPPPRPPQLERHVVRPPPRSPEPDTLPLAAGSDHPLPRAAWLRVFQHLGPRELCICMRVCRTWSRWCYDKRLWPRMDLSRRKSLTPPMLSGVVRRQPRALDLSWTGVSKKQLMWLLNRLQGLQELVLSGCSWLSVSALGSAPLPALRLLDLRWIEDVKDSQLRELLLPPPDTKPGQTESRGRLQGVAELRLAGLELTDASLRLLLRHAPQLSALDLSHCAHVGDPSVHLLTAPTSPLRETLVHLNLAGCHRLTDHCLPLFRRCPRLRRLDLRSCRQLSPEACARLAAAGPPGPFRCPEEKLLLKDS
# [7] = biological target: T3, CXXC-type zinc finger protein 5 (Homo sapiens, UniProt Q7LFL8); assay: Inhibition of GST-tagged human CXXC5 (255 to 305 residues) expressed in Escherichia coli BL21 cells incubated for 30 mins by fluorescence polarization assay; outline: as §1
# T3 sequence (Q7LFL8 whole entry): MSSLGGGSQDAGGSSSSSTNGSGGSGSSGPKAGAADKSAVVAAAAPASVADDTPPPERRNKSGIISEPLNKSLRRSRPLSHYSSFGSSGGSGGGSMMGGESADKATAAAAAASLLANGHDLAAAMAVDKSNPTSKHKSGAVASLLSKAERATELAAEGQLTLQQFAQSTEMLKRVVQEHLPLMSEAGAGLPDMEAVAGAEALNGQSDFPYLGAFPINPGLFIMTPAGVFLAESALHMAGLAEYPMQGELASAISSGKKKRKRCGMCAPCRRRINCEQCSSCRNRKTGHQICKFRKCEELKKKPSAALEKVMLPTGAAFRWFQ
# Chain of Histone-lysine N-methyltransferase 2A (Q03164 1-2718 limits assumed): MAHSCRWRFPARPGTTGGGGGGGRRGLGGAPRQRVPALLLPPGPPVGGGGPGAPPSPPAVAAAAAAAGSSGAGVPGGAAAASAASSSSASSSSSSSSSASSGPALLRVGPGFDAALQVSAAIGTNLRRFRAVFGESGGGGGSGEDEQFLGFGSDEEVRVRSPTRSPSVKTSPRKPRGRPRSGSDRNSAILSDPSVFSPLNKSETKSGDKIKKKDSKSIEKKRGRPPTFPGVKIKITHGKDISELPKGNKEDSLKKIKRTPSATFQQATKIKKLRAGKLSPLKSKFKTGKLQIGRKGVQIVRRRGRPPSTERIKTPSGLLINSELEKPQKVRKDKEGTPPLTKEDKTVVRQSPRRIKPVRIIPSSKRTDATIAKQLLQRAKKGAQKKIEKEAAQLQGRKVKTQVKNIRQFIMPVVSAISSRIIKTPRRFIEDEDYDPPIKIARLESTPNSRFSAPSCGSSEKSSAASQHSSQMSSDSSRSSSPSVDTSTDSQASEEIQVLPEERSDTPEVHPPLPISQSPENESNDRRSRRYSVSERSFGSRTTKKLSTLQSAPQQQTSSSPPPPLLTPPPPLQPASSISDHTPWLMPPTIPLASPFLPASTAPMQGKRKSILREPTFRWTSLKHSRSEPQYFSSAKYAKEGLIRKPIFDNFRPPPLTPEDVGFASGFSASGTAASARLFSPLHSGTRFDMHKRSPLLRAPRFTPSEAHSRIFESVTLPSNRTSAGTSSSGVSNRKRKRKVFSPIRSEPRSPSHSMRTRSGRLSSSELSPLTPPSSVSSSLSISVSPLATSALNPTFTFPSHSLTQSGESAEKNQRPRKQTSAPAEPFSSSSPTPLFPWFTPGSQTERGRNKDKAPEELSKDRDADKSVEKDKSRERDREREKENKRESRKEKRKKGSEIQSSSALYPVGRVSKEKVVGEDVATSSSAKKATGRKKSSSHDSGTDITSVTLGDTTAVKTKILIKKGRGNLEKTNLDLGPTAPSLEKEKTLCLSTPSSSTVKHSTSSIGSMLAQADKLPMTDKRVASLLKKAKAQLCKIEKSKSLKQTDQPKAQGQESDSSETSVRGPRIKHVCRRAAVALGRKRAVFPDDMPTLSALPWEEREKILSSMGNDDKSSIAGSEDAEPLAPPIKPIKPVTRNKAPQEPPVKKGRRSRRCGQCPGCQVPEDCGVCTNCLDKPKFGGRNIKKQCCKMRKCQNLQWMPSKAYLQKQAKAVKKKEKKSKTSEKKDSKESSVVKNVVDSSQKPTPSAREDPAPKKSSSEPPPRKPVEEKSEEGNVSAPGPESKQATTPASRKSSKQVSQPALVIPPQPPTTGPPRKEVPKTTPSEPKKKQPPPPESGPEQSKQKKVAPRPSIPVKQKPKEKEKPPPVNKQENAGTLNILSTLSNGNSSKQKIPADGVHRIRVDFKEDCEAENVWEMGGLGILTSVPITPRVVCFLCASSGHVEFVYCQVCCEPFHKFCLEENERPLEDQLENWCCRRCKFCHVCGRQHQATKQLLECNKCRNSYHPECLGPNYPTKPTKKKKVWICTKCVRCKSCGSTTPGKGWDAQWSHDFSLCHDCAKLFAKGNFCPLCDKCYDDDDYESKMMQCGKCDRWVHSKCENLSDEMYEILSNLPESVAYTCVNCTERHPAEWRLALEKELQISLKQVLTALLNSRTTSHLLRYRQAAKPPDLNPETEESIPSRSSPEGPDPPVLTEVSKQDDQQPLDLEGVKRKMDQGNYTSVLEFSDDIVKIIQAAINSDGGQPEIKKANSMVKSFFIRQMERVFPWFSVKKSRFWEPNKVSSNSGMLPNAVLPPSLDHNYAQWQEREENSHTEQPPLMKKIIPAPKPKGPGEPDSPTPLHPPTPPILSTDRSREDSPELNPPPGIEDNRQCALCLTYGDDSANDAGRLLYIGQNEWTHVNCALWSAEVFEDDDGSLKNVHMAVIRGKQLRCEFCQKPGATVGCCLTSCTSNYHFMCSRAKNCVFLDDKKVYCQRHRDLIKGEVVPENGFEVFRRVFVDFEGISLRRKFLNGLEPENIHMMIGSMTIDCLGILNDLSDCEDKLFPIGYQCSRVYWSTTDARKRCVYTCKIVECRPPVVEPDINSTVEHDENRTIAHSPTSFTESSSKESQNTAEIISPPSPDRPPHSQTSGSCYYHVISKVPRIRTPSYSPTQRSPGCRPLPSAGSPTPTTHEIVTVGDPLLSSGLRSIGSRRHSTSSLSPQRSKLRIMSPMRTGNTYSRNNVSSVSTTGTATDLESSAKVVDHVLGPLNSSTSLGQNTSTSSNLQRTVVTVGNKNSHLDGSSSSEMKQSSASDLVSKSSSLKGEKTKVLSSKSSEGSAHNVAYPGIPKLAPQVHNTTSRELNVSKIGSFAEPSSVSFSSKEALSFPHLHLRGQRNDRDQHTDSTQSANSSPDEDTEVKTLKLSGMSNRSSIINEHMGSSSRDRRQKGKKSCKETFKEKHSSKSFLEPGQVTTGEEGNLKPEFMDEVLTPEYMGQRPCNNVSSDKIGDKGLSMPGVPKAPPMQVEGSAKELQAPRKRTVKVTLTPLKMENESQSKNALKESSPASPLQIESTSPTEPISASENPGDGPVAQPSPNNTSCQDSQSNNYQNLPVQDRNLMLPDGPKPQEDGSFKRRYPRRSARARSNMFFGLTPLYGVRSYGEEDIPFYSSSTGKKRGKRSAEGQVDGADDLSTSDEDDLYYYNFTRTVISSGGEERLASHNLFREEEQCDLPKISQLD
# Chain of Histone-lysine N-methyltransferase 2A (Q03164 2719-3969 limits assumed): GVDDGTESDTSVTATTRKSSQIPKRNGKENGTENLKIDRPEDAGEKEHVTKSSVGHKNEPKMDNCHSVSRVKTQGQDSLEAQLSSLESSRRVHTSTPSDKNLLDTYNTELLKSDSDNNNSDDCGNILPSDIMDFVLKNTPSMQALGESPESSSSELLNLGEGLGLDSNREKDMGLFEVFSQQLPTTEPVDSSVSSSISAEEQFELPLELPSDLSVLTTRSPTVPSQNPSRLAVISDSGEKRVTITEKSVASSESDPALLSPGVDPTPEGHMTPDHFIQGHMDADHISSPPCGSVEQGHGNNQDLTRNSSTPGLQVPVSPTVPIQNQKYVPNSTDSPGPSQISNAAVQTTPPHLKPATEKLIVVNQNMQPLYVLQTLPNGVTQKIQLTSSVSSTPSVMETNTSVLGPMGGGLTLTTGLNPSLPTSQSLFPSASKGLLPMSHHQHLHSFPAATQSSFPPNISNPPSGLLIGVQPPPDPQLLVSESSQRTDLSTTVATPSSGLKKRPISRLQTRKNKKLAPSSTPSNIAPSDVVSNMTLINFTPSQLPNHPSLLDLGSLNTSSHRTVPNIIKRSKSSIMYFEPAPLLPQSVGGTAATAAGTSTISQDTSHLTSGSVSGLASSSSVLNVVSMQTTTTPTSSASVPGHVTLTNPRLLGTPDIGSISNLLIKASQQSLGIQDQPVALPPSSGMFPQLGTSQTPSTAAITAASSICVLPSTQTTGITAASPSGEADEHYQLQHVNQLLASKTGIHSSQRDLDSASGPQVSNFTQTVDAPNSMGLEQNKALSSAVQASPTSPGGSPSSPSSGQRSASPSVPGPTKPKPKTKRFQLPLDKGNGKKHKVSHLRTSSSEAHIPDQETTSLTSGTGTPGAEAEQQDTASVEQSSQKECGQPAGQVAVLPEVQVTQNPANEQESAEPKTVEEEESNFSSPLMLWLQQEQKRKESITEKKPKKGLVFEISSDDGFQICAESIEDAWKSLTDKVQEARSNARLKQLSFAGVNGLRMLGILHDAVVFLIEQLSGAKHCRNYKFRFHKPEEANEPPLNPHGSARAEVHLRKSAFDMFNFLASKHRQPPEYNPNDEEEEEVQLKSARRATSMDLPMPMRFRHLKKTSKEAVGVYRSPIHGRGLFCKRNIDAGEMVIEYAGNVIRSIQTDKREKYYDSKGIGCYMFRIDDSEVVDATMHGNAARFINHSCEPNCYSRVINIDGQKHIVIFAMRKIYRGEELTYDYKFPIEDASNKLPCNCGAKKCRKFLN
Structure (SMILES),IC50 [1],IC50 [2],IC50 [3],IC50 [4],IC50 [5],IC50 [6],IC50 [7]
C=CC(=O)N1CCC(C(=O)O)(c2ccc(OCC)cc2)CC1,3.3 µM,15.4 µM,6.3 µM,5.8 µM,3.6 µM,2.4 µM,16.2 µM
C=CC(=O)N1CCC(c2ccc(OCC)cc2)(c2nnn[nH]2)CC1,22 µM,104 µM,24 µM,21 µM,30 µM,10.9 µM,131 µM
C=CC(=O)N1CCC(C(=O)O)(c2ccc(Cl)cc2)CC1,41 µM,108 µM,166 µM,48 µM,53 µM,31 µM,53 µM
C=CC(=O)N1CCC(c2ccccc2)(c2nnn[nH]2)CC1,4.9 µM,20 µM,11 µM,5.5 µM,8.3 µM,3.1 µM,28 µM
C=CC(=O)N1CCC(c2ccc(OC)cc2)(c2nnn[nH]2)CC1,15 µM,59 µM,31 µM,15.5 µM,32 µM,8.9 µM,56 µM
C=CC(=O)N1CCC(C(=O)NS(=O)(=O)c2ccccc2)(c2ccccc2)CC1,46 µM,52 µM,107 µM,33 µM,35 µM,21.7 µM,53 µM
C=CC(=O)N1CCC(C(=O)O)(c2ccccc2)CC1,7.1 µM,3.6 µM,11.3 µM,5.1 µM,6.4 µM,1.8 µM,4.8 µM
C=CC(=O)N1CCC(C(=O)O)(c2ccc(OC)cc2)CC1,43 µM,51 µM,81 µM,30 µM,53 µM,17 µM,47 µM
C=CC(=O)N1CCC(c2cccc(OCC)c2)(c2nnn[nH]2)CC1,7.7 µM,43 µM,10.7 µM,7 µM,9.4 µM,2.6 µM,40 µM
